ChEMBL document CHEMBL4325919, “3,5-Disubstituted-indole-7-carboxamides as IKKβ Inhibitors: Optimization of Oral Activity via the C3 Substituent” (ACS Med Chem Lett, 2018)
In brackets after ≈: the same amount, converted by molar mass.

Key:
[1] = Half life in Beagle dog at 2.03 mg/kg, po or 1.11 mg/kg, iv; format: ADME, organism-based, Canis lupus familiaris; conditions: in vivo
Outline: (§1)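 Male Beagle dogs, n=3. Vehicles were 5% DMSO with 20% Cavitron for i.v. dosing at 1.11 mg/kg and 5% DMSO with 6% Cavitron for oral dosing at 2.03 mg/kg. Derived values were plasma clearance, steady-state volume of distribution, half-life and oral bioavailability.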

[2] = system: Rattus norvegicus; experiment: Anti-inflammatory activity in LPS-induced Lewis rat inflammation model assessed as inhibition of LPS-induced TNFalpha secretion in blood administered orally 30 mins prior to LPS challenge and measured after 2 hrs by ELISA; format: functional; conditions: po
[3] = Half life in Sprague-Dawley rat at 2 mg/kg, po or 1 mg/kg, iv; format: ADME, organism-based; conditions: in vivo
Outline: (§2)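 Male Sprague Dawley rats, n=2 (n=3 for one compound). The i.v. leg used 5% DMSO with 20% Cavitron and the oral leg 5% DMSO with 6% Cavitron. Oral doses were 2 mg/kg, or 2.1 mg/kg where stated. The i.v. dose was 1 mg/kg. Clearance is plasma clearance.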

[4] = Permeability of the compound by PAMPA; format: ADME; conditions: read-out: permeability
[5] = Plasma clearance in Sprague-Dawley rat at 2 mg/kg, po or 1 mg/kg, iv; format: ADME, organism-based; outline: as §2
[6] = Oral bioavailability in Beagle dog at 2.03 mg/kg; format: ADME, organism-based, Canis lupus familiaris; conditions: in vivo; outline: as §1
[7] = AUC in Sprague-Dawley rat at 2 mg/kg, po; format: ADME, organism-based; conditions: in vivo; outline: as §2
[8] = Oral bioavailability in Sprague-Dawley rat at 2 mg/kg; format: ADME, organism-based; conditions: in vivo; outline: as §2
[9] = Volume of distribution at steady state in Sprague-Dawley rat at 2 mg/kg, po or 1 mg/kg, iv; format: ADME, organism-based; conditions: in vivo, read-out: Vdss; outline: as §2
[10] = Kinetic aqueous solubility of the compound by chemiluminescent nitrogen detection assay; format: physicochemical; conditions: buffer; read-out: Kinetic_solubility
[11] = biological target: T1, Inhibitor of nuclear factor kappa-B kinase subunit beta (Homo sapiens, UniProt O14920); experiment: Inhibition of recombinant human C-terminal GST-tagged IKKbeta (1 to 737 residues) expressed in baculovirus expression system using GST-IkBalpha substrate measured after 30 mins by TR-FRET assay
T1 sequence (O14920 whole entry): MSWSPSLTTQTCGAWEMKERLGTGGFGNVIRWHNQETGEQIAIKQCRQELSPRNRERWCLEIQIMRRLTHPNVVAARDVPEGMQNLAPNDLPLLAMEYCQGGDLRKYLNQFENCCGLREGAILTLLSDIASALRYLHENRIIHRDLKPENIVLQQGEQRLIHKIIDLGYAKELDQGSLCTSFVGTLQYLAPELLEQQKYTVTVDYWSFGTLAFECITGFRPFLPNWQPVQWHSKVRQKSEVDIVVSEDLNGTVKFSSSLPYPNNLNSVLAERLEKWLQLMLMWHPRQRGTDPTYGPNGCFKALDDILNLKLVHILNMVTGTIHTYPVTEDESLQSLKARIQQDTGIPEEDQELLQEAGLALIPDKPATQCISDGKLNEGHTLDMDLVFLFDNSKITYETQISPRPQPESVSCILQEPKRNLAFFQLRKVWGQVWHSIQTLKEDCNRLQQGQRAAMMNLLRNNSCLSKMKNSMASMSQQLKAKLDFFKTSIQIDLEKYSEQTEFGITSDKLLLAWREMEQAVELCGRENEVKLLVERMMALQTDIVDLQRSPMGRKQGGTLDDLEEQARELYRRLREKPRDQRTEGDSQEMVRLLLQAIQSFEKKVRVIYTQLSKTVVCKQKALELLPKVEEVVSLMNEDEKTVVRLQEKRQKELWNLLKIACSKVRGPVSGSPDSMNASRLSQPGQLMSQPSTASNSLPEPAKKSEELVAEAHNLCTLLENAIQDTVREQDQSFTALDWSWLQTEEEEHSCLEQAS
Outline: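 IKK pIC50 values are the mean of more than 2 determinations unless noted otherwise. Compounds were tested as racemic mixtures.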

[12] = system: Canis familiaris; experiment: Anti-inflammatory activity in inhaled LPS-induced Beagle dog lung neutrophilia model assessed as inhibition of LPS-induced increase in neutrophils in bronchoalveolar lavage administered orally 30 mins prior to LPS instillation and measured after […] by diff quick staining based hemocytometric method; format: functional; conditions: Canis lupus familiaris, po
[13] = Plasma clearance in Beagle dog at 2.03 mg/kg, po or 1.11 mg/kg, iv; format: ADME, organism-based, Canis lupus familiaris; outline: as §1
[14] = AUC in Beagle dog at 2.03 mg/kg, po; format: ADME, organism-based, Canis lupus familiaris; conditions: in vivo; outline: as §1
[15] = Volume of distribution at steady state in Beagle dog at 2.03 mg/kg, po or 1.11 mg/kg, iv; format: ADME, organism-based, Canis lupus familiaris; conditions: in vivo, read-out: Vdss; outline: as §1
[16] = biological target: T1, Inhibitor of nuclear factor kappa-B kinase subunit beta; experiment: Inhibition of IKKbeta in human CD14-positive monocytes assessed as reduction in LPS-stimulated TNFalpha secretion preincubated for 30 mins followed by LPS stimulation and measured after 24 hrs by Alpha screen assay; format: cell-based
[17] = Kinetic aqueous solubility of the compound by UV-HPLC analysis; format: physicochemical; conditions: buffer; read-out: Kinetic_solubility
[18] = Volume of distribution at steady state in Sprague-Dawley rat at 2.1 mg/kg, po or 1 mg/kg, iv; format: ADME, organism-based; conditions: in vivo, read-out: Vdss; outline: as §2
[19] = Oral bioavailability in Sprague-Dawley rat at 2.1 mg/kg; format: ADME, organism-based; conditions: in vivo; outline: as §2
[20] = AUC in Sprague-Dawley rat at 2.1 mg/kg, po; format: ADME, organism-based; conditions: in vivo; outline: as §2
[21] = Plasma clearance in Sprague-Dawley rat at 2.1 mg/kg, po or 1 mg/kg, iv; format: ADME, organism-based; outline: as §2
[22] = Half life in Sprague-Dawley rat at 2.1 mg/kg, po or 1 mg/kg, iv; format: ADME, organism-based; conditions: in vivo; outline: as §2
[23] = system: Rattus norvegicus; experiment: Antiinflammatory activity in LPS-induced rat neutrophilia model assessed as inhibition of LPS-induced increase in neutrophils in bronchoalveolar lavage at 50 umol/kg, po administered 30 mins prior to 20 mins nebulized LPS challenge and measured after 4 hrs by diff quick staining based hemocytometric method relative to control; format: functional

SMILES | half-life [3] [h] | Papp [4] [×10⁻⁶ cm/s] | clearance [5] [mL/min/kg] | AUC [7] [ng·h/mL] | bioavailability [8] [%] | Vd [9] [L/kg] | IC50 [11] [nM] | IC50 [16] [nM] | solubility kinetic [17] [µM] | also measured
CC1(C)C[C@H](c2c[nH]c3c(C(N)=O)cc(-c4ccc(F)cc4)cc23)CCS1(=O)=O | 4.5 | 28.3 | 13.2 | 1960 | 94.1 | 4.7 | 7.94 | 130 |  | half-life [1]: 20.9 h; ED50 [2]: 21.7 µmol/kg; bioavailability [6]: 65.3%; solubility kinetic [10]: 32 µM (≈ 13.3 µg/mL); ED50 [12]: 1.8 µmol/kg; clearance [13]: 1.86 mL/min/kg; AUC [14]: 8200 ng·h/mL; Vd [15]: 2.87 L/kg
NC(=O)c1cc(-c2ccccc2)cc2c(C3CCS(=O)(=O)C3)c[nH]c12 (stereo not given) |  |  |  |  |  |  | 100 |  |  | 
CCN(CC)CCCS(=O)(=O)N1CCC(c2c[nH]c3c(C(N)=O)cc(-c4ccccc4)cc23)CC1 |  | 20 |  |  |  |  | 15.8 | 190 | 173 (≈ 85.9 µg/mL) | 
CC1(C)CC(=O)NC1c1c[nH]c2c(C(N)=O)cc(-c3ccccc3)cc12 (stereo not given) |  |  |  |  |  |  | 200 |  |  | 
CN(C)CCS(=O)(=O)N1CCC(c2c[nH]c3c(C(N)=O)cc(-c4ccccc4)cc23)CC1 |  | 27 |  |  |  |  | 10 | 500 | 8 (≈ 3.64 µg/mL) | Vd [18]: 0.84 L/kg; bioavailability [19]: 46%; AUC [20]: 2080 ng·h/mL; clearance [21]: 7.43 mL/min/kg; half-life [22]: 1.75 h
NC(=O)c1cc(-c2ccccc2)cc2c(C3CCC(=O)CC3)c[nH]c12 |  |  |  |  |  |  | 501 |  |  | 
CS(=O)(=O)CCc1c[nH]c2c(C(N)=O)cc(-c3ccccc3)cc12 |  |  |  |  |  |  | 63.1 |  |  | 

More lines, main results first:

half-life [3] [h] | Papp [4] [×10⁻⁶ cm/s] | clearance [5] [mL/min/kg] | AUC [7] [ng·h/mL] | bioavailability [8] [%] | Vd [9] [L/kg] | IC50 [11] [nM] | IC50 [16] [nM] | solubility kinetic [17] [µM] | SMILES | also measured
 | 24 |  |  |  |  | 7.94 |  | 162 (≈ 82.4 µg/mL) | NC(=O)c1cc(-c2ccccc2)cc2c(C3CCN(S(=O)(=O)CCCN4CCCCC4)CC3)c[nH]c12 | 
4.6 | 16 | 4 | 998 | 12 | 1 | 10 | 50 | 185 (≈ 91.5 µg/mL) | NC(=O)c1cc(-c2ccccc2)cc2c(C3CCN(S(=O)(=O)CCCN4CCCC4)CC3)c[nH]c12 | 
1.18 | 31.8 | 8.9 | 2030 | 53 | 0.43 | 31.6 | 200 | 36 (≈ 18.4 µg/mL) | NC(=O)c1cc(-c2ccccc2)cc2c(C3CCN(S(=O)(=O)CCCN4CCOCC4)CC3)c[nH]c12 | inhibition in vivo at 50 µmol/kg [23]: 30%
 | 14 |  |  |  |  | 20 |  | 85 (≈ 43.2 µg/mL) | NC(=O)c1cc(-c2ccccc2)cc2c(C3CCN(S(=O)(=O)CCCNC4CCCC4)CC3)c[nH]c12 | 
 | 29 |  |  |  |  | 6.31 |  | 93 (≈ 48.6 µg/mL) | NC(=O)c1cc(-c2ccccc2)cc2c(C3CCN(S(=O)(=O)CCCN4CCCCCC4)CC3)c[nH]c12 | 
4.43 | 0.3 | 14 | 48 | 3 | 3 | 7.94 | 140 | 33 (≈ 14.1 µg/mL) | NCCS(=O)(=O)N1CCC(c2c[nH]c3c(C(N)=O)cc(-c4ccccc4)cc23)CC1 | 
